# Results reported in ChEMBL document CHEMBL4689842, “EUbOPEN Chemogenomics Library wave 1” (2021).
# Test system: Fibroblast
# Assay: Multiplex assay against human fibroblast
# Type: toxicity, cell-based
# In short: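 Imaging took place on a CQ1 microscope at 37°C and 5% CO2 once compound had been added to live cells stained at seeding with Hoechst33342, BioTracker Green Microtubule Cytoskeleton Dye, MitoTracker Red and Annexin V Alexa Fluor 680. CellPathfinder machine-learning gating classed cells as Hoechst high-intensity objects or normal cells, classed normal cells as having healthy, pyknosed or fragmented nuclei, and classed pyknosed cells as mitotic or apoptotic. Tubulin, mitochondrial-mass and membrane-permeability phenotypes are per cents of the healthy-nucleus cells.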
# [1] = 12 h, 1 µM, compound concentration 1 uM, replicate 1
# [2] = 12 h, 1 µM, compound concentration 1 uM, replicate 2
# [3] = 12 h, 10 µM, compound concentration 10 uM, replicate 1
# [4] = 12 h, 10 µM, compound concentration 10 uM, replicate 2
# [5] = 24 h, 1 µM, compound concentration 1 uM, replicate 1
# [6] = 24 h, 1 µM, compound concentration 1 uM, replicate 2
# [7] = 24 h, 10 µM, compound concentration 10 uM, replicate 1
# [8] = 24 h, 10 µM, compound concentration 10 uM, replicate 2
# [9] = 48 h, 1 µM, compound concentration 1 uM, replicate 1
# [10] = 48 h, 1 µM, compound concentration 1 uM, replicate 2
# [11] = 48 h, 10 µM, compound concentration 10 uM, replicate 1
# [12] = 48 h, 10 µM, compound concentration 10 uM, replicate 2
compound,measurement,setting,value
CCc1cccc(CC)c1NC(=O)c1nn(C)c2c1CCc1cnc(Nc3ccc(C(=O)NC4CCN(C)CC4)cc3OC(F)(F)F)nc1-2,Population Apoptotic (%),[1],62%
same,Population Fragmented Nuclei (%),[1],22%
same,Population Healthy Nuclei (%),[1],38%
same,Population Hoechst High Intensity Objects (%),[1],7%
same,Population Membrane Permeable-Phenotype (%),[1],24%
same,Population Mitochondria Different-Phenotype (%),[1],7%
same,Population Mitotic Cells (%),[1],37%
same,Population Normal (%),[1],92%
same,Population Pyknosed Nuclei (%),[1],39%
same,Population Tubulin-Different-Phenotype (%),[1],47%
same,Total Cell Count,[1],160
same,Population Apoptotic (%),[2],40%
same,Population Fragmented Nuclei (%),[2],1%
same,Population Healthy Nuclei (%),[2],83%
same,Population Hoechst High Intensity Objects (%),[2],13%
same,Population Membrane Permeable-Phenotype (%),[2],5%
same,Population Mitochondria Different-Phenotype (%),[2],14%
same,Population Mitotic Cells (%),[2],60%
same,Population Normal (%),[2],86%
same,Population Pyknosed Nuclei (%),[2],15%
same,Population Tubulin-Different-Phenotype (%),[2],18%
same,Total Cell Count,[2],51
same,Population Apoptotic (%),[3],61%
same,Population Fragmented Nuclei (%),[3],24%
same,Population Healthy Nuclei (%),[3],51%
same,Population Hoechst High Intensity Objects (%),[3],21%
same,Population Membrane Permeable-Phenotype (%),[3],8%
same,Population Mitochondria Different-Phenotype (%),[3],26%
same,Population Mitotic Cells (%),[3],38%
same,Population Normal (%),[3],78%
same,Population Pyknosed Nuclei (%),[3],23%
same,Population Tubulin-Different-Phenotype (%),[3],60%
same,Total Cell Count,[3],139
same,Population Apoptotic (%),[4],46%
same,Population Fragmented Nuclei (%),[4],12%
same,Population Healthy Nuclei (%),[4],70%
same,Population Hoechst High Intensity Objects (%),[4],5%
same,Population Membrane Permeable-Phenotype (%),[4],15%
same,Population Mitochondria Different-Phenotype (%),[4],98%
same,Population Mitotic Cells (%),[4],53%
same,Population Normal (%),[4],94%
same,Population Pyknosed Nuclei (%),[4],17%
same,Population Tubulin-Different-Phenotype (%),[4],86%
same,Total Cell Count,[4],75
same,Population Apoptotic (%),[5],48%
same,Population Fragmented Nuclei (%),[5],23%
same,Population Healthy Nuclei (%),[5],40%
same,Population Hoechst High Intensity Objects (%),[5],11%
same,Population Membrane Permeable-Phenotype (%),[5],23%
same,Population Mitochondria Different-Phenotype (%),[5],5%
same,Population Mitotic Cells (%),[5],52%
same,Population Normal (%),[5],88%
same,Population Pyknosed Nuclei (%),[5],35%
same,Population Tubulin-Different-Phenotype (%),[5],53%
same,Total Cell Count,[5],157
same,Population Apoptotic (%),[6],37%
same,Population Fragmented Nuclei (%),[6],7%
same,Population Healthy Nuclei (%),[6],81%
same,Population Hoechst High Intensity Objects (%),[6],10%
same,Population Membrane Permeable-Phenotype (%),[6],5%
same,Population Mitochondria Different-Phenotype (%),[6],12%
same,Population Mitotic Cells (%),[6],62%
same,Population Normal (%),[6],89%
same,Population Pyknosed Nuclei (%),[6],11%
same,Population Tubulin-Different-Phenotype (%),[6],19%
same,Total Cell Count,[6],53
same,Population Apoptotic (%),[7],62%
same,Population Fragmented Nuclei (%),[7],25%
same,Population Healthy Nuclei (%),[7],49%
same,Population Hoechst High Intensity Objects (%),[7],30%
same,Population Membrane Permeable-Phenotype (%),[7],16%
same,Population Mitochondria Different-Phenotype (%),[7],40%
same,Population Mitotic Cells (%),[7],37%
same,Population Normal (%),[7],69%
same,Population Pyknosed Nuclei (%),[7],25%
same,Population Tubulin-Different-Phenotype (%),[7],50%
same,Total Cell Count,[7],161
same,Population Apoptotic (%),[8],50%
same,Population Fragmented Nuclei (%),[8],15%
same,Population Healthy Nuclei (%),[8],63%
same,Population Hoechst High Intensity Objects (%),[8],2%
same,Population Membrane Permeable-Phenotype (%),[8],26%
same,Population Mitochondria Different-Phenotype (%),[8],91%
same,Population Mitotic Cells (%),[8],50%
same,Population Normal (%),[8],97%
same,Population Pyknosed Nuclei (%),[8],20%
same,Population Tubulin-Different-Phenotype (%),[8],73%
same,Total Cell Count,[8],77
same,Population Apoptotic (%),[9],67%
same,Population Fragmented Nuclei (%),[9],31%
same,Population Healthy Nuclei (%),[9],45%
same,Population Hoechst High Intensity Objects (%),[9],15%
same,Population Membrane Permeable-Phenotype (%),[9],16%
same,Population Mitochondria Different-Phenotype (%),[9],7%
same,Population Mitotic Cells (%),[9],32%
same,Population Normal (%),[9],84%
same,Population Pyknosed Nuclei (%),[9],23%
same,Population Tubulin-Different-Phenotype (%),[9],40%
same,Total Cell Count,[9],141
same,Population Apoptotic (%),[10],20%
same,Population Fragmented Nuclei (%),[10],38%
same,Population Healthy Nuclei (%),[10],55%
same,Population Hoechst High Intensity Objects (%),[10],11%
same,Population Membrane Permeable-Phenotype (%),[10],10%
same,Population Mitochondria Different-Phenotype (%),[10],4%
same,Population Mitotic Cells (%),[10],80%
same,Population Normal (%),[10],88%
same,Population Pyknosed Nuclei (%),[10],5%
same,Population Tubulin-Different-Phenotype (%),[10],42%
same,Total Cell Count,[10],102
same,Population Apoptotic (%),[11],70%
same,Population Fragmented Nuclei (%),[11],31%
same,Population Healthy Nuclei (%),[11],50%
same,Population Hoechst High Intensity Objects (%),[11],38%
same,Population Membrane Permeable-Phenotype (%),[11],16%
same,Population Mitochondria Different-Phenotype (%),[11],15%
same,Population Mitotic Cells (%),[11],30%
same,Population Normal (%),[11],61%
same,Population Pyknosed Nuclei (%),[11],18%
same,Population Tubulin-Different-Phenotype (%),[11],47%
same,Total Cell Count,[11],172
same,Population Apoptotic (%),[12],25%
same,Population Fragmented Nuclei (%),[12],29%
same,Population Healthy Nuclei (%),[12],67%
same,Population Hoechst High Intensity Objects (%),[12],15%
same,Population Membrane Permeable-Phenotype (%),[12],30%
same,Population Mitochondria Different-Phenotype (%),[12],10%
same,Population Mitotic Cells (%),[12],75%
same,Population Normal (%),[12],84%
same,Population Pyknosed Nuclei (%),[12],2%
same,Population Tubulin-Different-Phenotype (%),[12],43%
same,Total Cell Count,[12],158
